Peptide text beside a SMILES is read from it. * marks the point of attachment. Cbz = O=C(OCc1ccccc1)*; CH2F = FC*
What was measured:
Jurkat cells [1] = assay: Cell viability by trypan blue exclusion; assay type: cell-based; details: for cell viability (trypan blue exclusion): 100 nM
Jurkat cells [2] = assay: DNA fragmentation; assay type: cell-based; details: 24 h
Jurkat cells [3] = assay: Intracellular superoxide levels; assay type: cell-based; details: 100 nM; for increase of intracellular superoxide compared to diluent: 16 h; for ROS levels (superoxide and hydrogen peroxide): time course
In short: (§1)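 Jurkat cells treated at 100 nM over a time course up to 16 h. Stained 30 min in the dark with dihydroethidine (superoxide, FL-3) or CM-H2DCF-DA (hydrogen peroxide, FL-1); flow cytometry, mean fluorescence reported. Compared with DMSO-treated cells by ANOVA and Bonferroni post-test.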

Jurkat cells [4] = assay: Intracellular hydrogen peroxide levels; assay type: cell-based; details: 100 nM, time course
In short: as §1

[5] = target: chymotrypsin-like (CT-L) activity of the proteasome (Homo sapiens, UniProt P28074); assay: Chymotrypsin-like proteasome activity in treated Jurkat cells; assay type: cell-based; details: for CT-L activity over time (recovery or sustained inhibition): 1 h to 16 h
[6] = target: caspase-like (C-L) activity of the proteasome (Homo sapiens, UniProt P28072); assay: Caspase-like proteasome activity in treated Jurkat cells; assay type: cell-based; details: for inhibition of C-L activity: Jurkat cells, equipotent concentrations (4.5 μM NPI-2078, 1 μM NPI-2104, 25 nM marizomib)
In short: (§2)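 Jurkat cells dosed 1 h or 12 h at equipotent concentrations chosen from 24 h DNA-fragmentation dose-response. Caspase-like activity read as z-LLE-amc hydrolysis; trypsin-like as […] hydrolysis. Fluorescence at ex 380/em 460 nm (RFU), normalized to DMSO-treated cells as 100%. Mean ± SD of three independent experiments; two-way ANOVA with Bonferroni post-test.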

[7] = target: trypsin-like (T-L) activity of the proteasome (Homo sapiens, UniProt Q99436); assay: Trypsin-like proteasome activity in treated Jurkat cells; assay type: cell-based
In short: as §2

caspase-8 = assay: Caspase-8 activation by western blot; assay type: cell-based; details: Jurkat cells, 6 h
In short: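 Jurkat cells treated 6 h at 100 nM. Lysates from 5x10^6 cells; 50 μg protein run on SDS-PAGE, transferred to nitrocellulose, probed with caspase-8 antibody (1:500) detecting pro- and cleaved forms, then secondary (1:5000). Antibodies in 5% milk/TBS, 0.005% Tween; ECL detection. Densitometry given as cleaved:pro-caspase-8 ratio.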

Jurkat cells [8] = assay: Cell size by forward scatter versus side scatter; assay type: cell-based; details: 100 nM, 24 h
In short: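 Jurkat cells treated 24 h, then analysed by flow cytometry. Cell size judged on forward- versus side-scatter plots, with a gate set on the DMSO control population to detect size shifts after treatment.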

[9] = system: β5 protein (chymotryptic-like subunit of the proteasome); assay: β5 subunit protein level by western blot; assay type: cell-based; details: Jurkat cells, 100 nM, 1, 6 and 12 h
PARP = PARP cleavage by western blot; assay type: cell-based; details: Jurkat cells, 100 nM, 16 h
In short: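 Jurkat cells exposed to 100 nM for 16 h. Lysates from 5x10^6 cells; 50 μg protein by SDS-PAGE, nitrocellulose transfer, PARP antibody 1:2000, secondary 1:5000, diluted in 5% milk/TBS with 0.005% Tween; ECL detection. Cleaved PARP band quantified by densitometry, normalized to actin.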

Jurkat cells [10] = assay: Nuclear morphology by Hoechst staining; assay type: cell-based; details: 100 nM, 24 h
In short: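 Jurkat cells exposed 24 h at 100 nM; 10,000 cells stained with 5 μM Hoechst 33342 for 20 min, cytocentrifuged onto slides and examined by fluorescence microscopy for nuclear shrinkage and fragmentation.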

proteasomal activities = details: leukemia cells; cited from earlier work
[11] = equipotent concentrations (4.5 μM NPI-2078, 1 μM NPI-2104, 25 nM marizomib), 1 h
[12] = equipotent concentrations (4.5 μM NPI-2078, 1 μM NPI-2104, 25 nM marizomib), 12 h
[13] = equipotent concentrations (4.5 μM NPI-2078, 1 μM NPI-2104, 25 nM marizomib)

CC(=O)N[C@@H](CS)C(=O)O [NAC, N-acetyl cysteine, reference compound]
toxicity as single agent (Jurkat cells [1]; 24 mM): did not have toxic effects
effect of antioxidant pretreatment on viability loss by LG analogs (Jurkat cells [1]; 24 mM NAC before 100 nM analogs, 24 h): offered protection
effect of antioxidant pretreatment on DNA fragmentation induced by LG analogs (Jurkat cells [2]; 24 mM NAC before 100 nM analogs): attenuated

CC12OC(=O)C1(C(O)C1C=CCCC1)NC(=O)C2CCBr (stereo not drawn) [NPI-2053]
increase of intracellular superoxide compared to diluent (Jurkat cells [3]): over 7 fold
hydrogen peroxide levels compared to diluent (Jurkat cells [4]): steadily increased

CC12OC(=O)C1(C(O)C1CCCCC1)NC(=O)C2CCCl (stereo not drawn) [NPI-2056]
CT-L activity over time (recovery or sustained inhibition) ([5]; 100 nM): partial recovery
cell viability (trypan blue exclusion) (Jurkat cells [1]; 24 h): more viable cells
DNA fragmentation (Jurkat cells [2]; 100 nM): less DNA fragmentation
increase of intracellular superoxide compared to diluent (Jurkat cells [3]): over 7 fold
hydrogen peroxide levels compared to diluent (Jurkat cells [4]): steadily increased

CC12OC(=O)C1(C(O)C1C=CCCC1)NC(=O)C2CCI (stereo not drawn) [NPI-2070]
increase of intracellular superoxide compared to diluent (Jurkat cells [3]): over 7 fold
hydrogen peroxide levels compared to diluent (Jurkat cells [4]): steadily increased

CC12OC(=O)C1(C(O)C1C=CCCC1)NC(=O)C2CCN=[N+]=[N-] (stereo not drawn) [NPI-2078]
CT-L activity, % of control [5, 11]: 10%
inhibition of CT-L activity [5, 12]: 70%
inhibition of C-L activity ([6]; 1 h): ≥ 95%
inhibition of C-L activity ([6]; 12 h): > 65%
inhibition of T-L activity [7, 12]: ~5%
cell viability (trypan blue exclusion) (Jurkat cells [1]; 24 h): did not affect viability
caspase-8 activation (cleavage of pro-caspase-8) (caspase-8; [13]): caspase-8 activation occurred
ROS levels (superoxide and hydrogen peroxide) (Jurkat cells [3]): weak
change in cell size compared to control population (Jurkat cells [8]): did not show a large change in cell size
level of β5 protein [9]: Neither inhibitor decreased levels of β5 protein

CC12OC(=O)C1(C(O)C1C=CCCC1)NC(=O)C2CCSC#N (stereo not drawn) [NPI-2104]
inhibition of CT-L activity ([5]; 100 nM, 1 h): about 90%
CT-L activity over time (recovery or sustained inhibition) ([5]; 100 nM): recovered
CT-L activity, % of control ([5]; 100 nM, 12 h): 64.5%
CT-L activity, % of control ([5]; equipotent concentration (1 μM NPI-2104), 12 h): 28.6%
CT-L activity, % of control [5, 11]: 10%
inhibition of CT-L activity [5, 12]: 70%
inhibition of C-L activity ([6]; 1 h): ≥ 95%
inhibition of C-L activity ([6]; 12 h): > 65%
inhibition of T-L activity ([7]; equipotent concentrations (1 μM NPI-2104, 25 nM marizomib), 1 h): 11%
inhibition of T-L activity [7, 12]: > 30%
cell viability (trypan blue exclusion) (Jurkat cells [1]; 24 h): did not affect viability
caspase-8 activation (cleavage of pro-caspase-8) (caspase-8; 100 nM): weakly activated
caspase-8 activation (cleavage of pro-caspase-8) (caspase-8; [13]): caspase-8 activation occurred
ROS levels (superoxide and hydrogen peroxide) (Jurkat cells [3]): weak

Cc1ccc(S(=O)(=O)OCCC2C(=O)NC3(C(O)C4C=CCCC4)C(=O)OC23C)cc1 (stereo not drawn) [NPI-2151]
increase of intracellular superoxide compared to diluent (Jurkat cells [3]): over 7 fold
hydrogen peroxide levels compared to diluent (Jurkat cells [4]): steadily increased

C[C@@]12OC(=O)[C@]1([C@@H](O)[C@@H]1C=CCCC1)NC(=O)[C@@H]2CCCl [marizomib, Marizomib, reference compound]
inhibition of CT-L activity [5, 12]: sustained
inhibition of C-L activity ([6]; 12 h): sustained
inhibition at 0.025 µM ([6]; Jurkat, read-out: inhibition of C-L activity): 88%
caspase-8 activation (cleavage of pro-caspase-8) (caspase-8; [13]): caspase-8 activation occurred
PARP cleavage (PARP): PARP cleavage occurred
nuclear morphology (Hoechst staining) (Jurkat cells [10]): shrinkage and fragmentation of the DNA
change in cell size compared to control population (Jurkat cells [8]): altered cell size
level of β5 protein [9]: Neither inhibitor decreased levels of β5 protein
profile of inhibition of proteasome activities (proteasomal activities): blocking the CT-L and C-L activities potently, while T-L activity is inhibited to a lesser extent

CC[C@H](C)[C@H](NC(=O)OCc1ccccc1)C(=O)N[C@@H](CCC(=O)OC)C(=O)N[C@H](C(=O)N[C@@H](CC(=O)OC)C(=O)CF)[C@@H](C)O [z-IETD-fmk] (Cbz-IE(OMe)TD(OMe)-CH2F)
effect of caspase-8 inhibitor pretreatment on analog-induced DNA fragmentation (Jurkat cells [2]; 25 μM z-IETD-fmk 30 min before 100 nM analogs): prevented

Reference: PMC3186881 (Chemico-biological interactions, 2011)
